Legend:
[1] = Cytotoxicity against mouse Sarcoma 180 cells assessed as cell viability at 100 uM after 18 to 24 hrs relative to control; assay type: cell-based; settings: in the assay text read “18 to 42 hrs” for “18 to 24 hrs”, read-out: Activity
How it was run: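 Sarcoma 180 cells were grown in medium with horse serum at 37 °C under humidified 5% CO2–95% air, with a generation time of about 18 h. Compound was added to exponentially growing cultures at about 2 × 10^4 cells/ml. The increase in cell number was measured after 18 and 42 h, and percent inhibition was calculated relative to a drug-free control.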

[2] = Cytotoxicity against mouse Sarcoma 180 cells assessed as cell viability at 400 uM after 18 to 42 hrs relative to control
Human alphaherpesvirus 1 [3] = assay: Antiviral activity against Herpes simplex virus 1 infected in African green monkey Vero cells assessed as viral titer at 400 uM after 40 hrs by plaque formation assay relative to control; assay type: functional
How it was run: (§1)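 After a 1 h adsorption at 37 °C, inoculum was removed, cells were PBS-washed, and medium with or without compound was added. Incubation was 40 h at 37 °C. Cultures were freeze-thawed three times, and lysate yield was titrated by plaque assay on Vero. Pfu given as % of drug-free culture.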

Human alphaherpesvirus 1 [4] = assay: Antiviral activity against Herpes simplex virus 1 infected in African green monkey Vero cells assessed as viral titer at 200 uM after 40 hrs by plaque formation assay relative to control; assay type: functional; how it was run: as §1
Vero = assay: Cytotoxicity against African green monkey Vero cells assessed as inhibition of replication; assay type: cell-based; settings: chlorocebus sabaeus

Structure (SMILES)	viability at 100 µM [1] [%]	viability at 400 µM [2] [%]	Activity (Human alphaherpesvirus 1 [3]) [%]	Activity (Human alphaherpesvirus 1 [4]) [%]	Activity (Vero)
Cc1ccc(S(=O)(=O)OC[C@H]2O[C@@H](n3cc(Br)c(=O)[nH]c3=O)C[C@@H]2O)cc1	65				
[N-]=[N+]=NC[C@H]1O[C@@H](n2cc(Br)c(=O)[nH]c2=O)C[C@@H]1O		100	54		
NC[C@H]1O[C@@H](n2cc(Br)c(O)nc2=O)C[C@@H]1O				1	Non-toxic
Cc1ccc(S(=O)(=O)OC[C@H]2O[C@@H](n3cc(Cl)c(=O)[nH]c3=O)C[C@@H]2O)cc1	65				
Cc1cn([C@H]2C[C@H](O)[C@@H](CN)O2)c(=O)[nH]c1=O		100	3		Non-toxic
[N-]=[N+]=NC[C@H]1O[C@@H](n2cc(Cl)c(=O)[nH]c2=O)C[C@@H]1O		100	81		
NC[C@H]1O[C@@H](n2cc(Cl)c(O)nc2=O)C[C@@H]1O		100	29		Non-toxic
[N-]=[N+]=NC[C@H]1O[C@@H](n2cc(I)c(=O)[nH]c2=O)C[C@@H]1O		100	60		
NC[C@H]1O[C@@H](n2ccc(=O)[nH]c2=O)C[C@@H]1O		100	101		

— ChEMBL document CHEMBL3272095, “Synthesis and antiviral activity of 5- and 5'-substituted thymidine analogs” (J Med Chem, 1976)
